In ChEMBL document CHEMBL1142894, “Preparation of 5-aryl-3-alkylthio-l,2,4-triazoles and corresponding sulfones with antiinflammatory-analgesic activity” (Bioorg Med Chem, 2007):

How the values were obtained:
Mus musculus [1] = test: Antiinflammatory activity against carrageenan-induced paw edema in Swiss albino mouse assessed as swelling thickness at 50 mg/kg, po after 180 mins; format: functional
Outline: (§1)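 Oral dosing in 0.5% CMC; vehicle to controls. Then carrageenan (0.5 mg/25 ll, freshly suspended in 154 mM saline) injected into the right hind paw subplantar tissue; saline into the left paw. Right-left footpad thickness difference measured by dial gauge calliper every 90 min over 6 h. Inhibition % is relative to vehicle control. n = 6; mean ± SEM.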

Mus musculus [2] = test: Antiinflammatory activity against carrageenan-induced paw edema in Swiss albino mouse assessed as swelling thickness at 50 mg/kg, po after 270 mins; format: functional; outline: as §1
Mus musculus [3] = test: Antiinflammatory activity against carrageenan-induced paw edema in Swiss albino mouse assessed as swelling thickness at 50 mg/kg, po after 360 mins; format: functional; outline: as §1
Mus musculus [4] = test: Antiinflammatory activity against carrageenan-induced paw edema in Swiss albino mouse assessed as swelling thickness at 200 mg/kg, po after 90 mins; format: functional; outline: as §1
Mus musculus [5] = test: Antiinflammatory activity against carrageenan-induced paw edema in Swiss albino mouse assessed as swelling thickness at 200 mg/kg, po after 180 mins; format: functional; outline: as §1
Mus musculus [6] = test: Antiinflammatory activity against carrageenan-induced paw edema in Swiss albino mouse assessed as swelling thickness at 200 mg/kg, po after 270 mins; format: functional; outline: as §1
Mus musculus [7] = test: Antiinflammatory activity against carrageenan-induced paw edema in Swiss albino mouse assessed as swelling thickness at 200 mg/kg, po after 360 mins; format: functional; outline: as §1
Mus musculus [8] = test: Inhibition of carrageenan-induced paw edema in Swiss albino mouse at 25 mg/kg, po after 90 mins relative to control; format: functional; details: 1.5 h; outline: as §1
Mus musculus [9] = test: Inhibition of carrageenan-induced paw edema in Swiss albino mouse at 25 mg/kg, po after 180 mins relative to control; format: functional; details: 3 h; outline: as §1
Mus musculus [10] = test: Inhibition of carrageenan-induced paw edema in Swiss albino mouse at 25 mg/kg, po after 270 mins relative to control; format: functional; details: 4.5 h; outline: as §1
Mus musculus [11] = test: Inhibition of carrageenan-induced paw edema in Swiss albino mouse at 25 mg/kg, po after 360 mins relative to control; format: functional; details: 6 h; outline: as §1
Mus musculus [12] = test: Inhibition of carrageenan-induced paw edema in Swiss albino mouse at 50 mg/kg, po after 90 mins relative to control; format: functional; details: 1.5 h
Outline: (§2)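 Mice, n = 6 per group. Test agent given orally as a suspension in 0.5% sodium CMC in distilled water; controls received vehicle only. Afterwards, 0.5 mg/25 ll carrageenan in saline (154 mM NaCl) injected subplantar into the right hind paw, saline into the left. Right-minus-left footpad thickness measured by dial gauge caliper every 90 min for 6 h. Inhibition is relative to vehicle-control group means.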

Mus musculus [13] = test: Inhibition of carrageenan-induced paw edema in Swiss albino mouse at 50 mg/kg, po after 180 mins relative to control; format: functional; details: 3 h; outline: as §1
Mus musculus [14] = test: Inhibition of carrageenan-induced paw edema in Swiss albino mouse at 50 mg/kg, po after 270 mins relative to control; format: functional; details: 4.5 h; outline: as §2
Mus musculus [15] = test: Inhibition of carrageenan-induced paw edema in Swiss albino mouse at 50 mg/kg, po after 360 mins relative to control; format: functional; details: 6 h; outline: as §2
Mus musculus [16] = test: Inhibition of carrageenan-induced paw edema in Swiss albino mouse at 200 mg/kg, po after 90 mins relative to control; format: functional; details: 1.5 h; outline: as §1
Mus musculus [17] = test: Inhibition of carrageenan-induced paw edema in Swiss albino mouse at 200 mg/kg, po after 180 mins relative to control; format: functional; details: 3 h; outline: as §1
Mus musculus [18] = test: Inhibition of carrageenan-induced paw edema in Swiss albino mouse at 200 mg/kg, po after 270 mins relative to control; format: functional; details: 4.5 h; outline: as §1
Mus musculus [19] = test: Inhibition of carrageenan-induced paw edema in Swiss albino mouse at 200 mg/kg, po after 360 mins relative to control; format: functional; details: 6 h; outline: as §1
Mus musculus [20] = test: Acute toxicity in Swiss albino mouse assessed as lethal effect at 25 mg/kg/day, po after 72 hrs; format: organism-based; design: route oral; details: in vivo
Outline: (§3)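 Oral single dose suspended in 0.5% carboxymethylcellulose, given after a 24 h fast; food and water returned 1 h after dosing. Vehicle-only controls. Mice observed at 1 h, then once daily for 72 h, for toxic signs and mortality.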

Mus musculus [21] = test: Acute toxicity in Swiss albino mouse assessed as lethal effect at 50 mg/kg/day, po after 72 hrs; format: organism-based; design: route oral; details: in vivo; outline: as §3
Mus musculus [22] = test: Acute toxicity in Swiss albino mouse assessed as lethal effect at 100 mg/kg/day, po after 72 hrs; format: organism-based; design: route oral; details: in vivo; outline: as §3
Mus musculus [23] = test: Acute toxicity in Swiss albino mouse assessed as lethal effect at 200 mg/kg/day, po after 72 hrs; format: organism-based; design: route oral; details: in vivo; outline: as §3
Mus musculus [24] = test: Antiinflammatory activity against carrageenan-induced paw edema in Swiss albino mouse assessed as swelling thickness at 50 mg/kg, po after 90 mins; format: functional; outline: as §1

SMILES: CCS(=O)(=O)c1nc(-c2ccccc2Cl)n[nH]1
- Activity (Mus musculus [1]): 35.8 10^-2mm
- Activity (Mus musculus [2]): 41.4 10^-2mm
- Activity (Mus musculus [3]): 40.5 10^-2mm
- Activity (Mus musculus [4]): 43.1 10^-2mm
- Activity (Mus musculus [5]): 45.8 10^-2mm
- Activity (Mus musculus [6]): 51.9 10^-2mm
- Activity (Mus musculus [7]): 56.5 10^-2mm
- inhibition in vivo at 25 mg/kg (Mus musculus [8]): 11.3%
- inhibition in vivo at 25 mg/kg (Mus musculus [9]): 8.4%
- inhibition in vivo at 25 mg/kg (Mus musculus [10]): 8.8%
- inhibition in vivo at 25 mg/kg (Mus musculus [11]): 14.6%
- inhibition in vivo at 50 mg/kg (Mus musculus [12]): 31.9%
- inhibition in vivo at 50 mg/kg (Mus musculus [13]): 39.7%
- inhibition in vivo at 50 mg/kg (Mus musculus [14]): 36.1%
- inhibition in vivo at 50 mg/kg (Mus musculus [15]): 43.8%
- inhibition in vivo at 200 mg/kg (Mus musculus [16]): 18.9%
- inhibition in vivo at 200 mg/kg (Mus musculus [17]): 22.9%
- inhibition in vivo at 200 mg/kg (Mus musculus [18]): 19.9%
- inhibition in vivo at 200 mg/kg (Mus musculus [19]): 21.5%
- Activity (Mus musculus [20]): Non-toxic
- Activity (Mus musculus [21]): Non-toxic
- Activity (Mus musculus [22]): Non-toxic
- Activity (Mus musculus [23]): Non-toxic
- Activity (Mus musculus [24]): 36.2 10^-2mm
